Screening results as filed in PubChem.
This excerpt belongs to a sample that is enriched for hits.
ABCB1 block: inhibitors of human ABCB1 transporter, ABCG2 counter-screen | CCRF-Adr cells, JC-1 efflux, flow cytometry | inhibition, % at 6.6 µM | 0.067% of 190,000 active | AID 1326; in the data active = inhibition above about 40%;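 note: 0% = vehicle and 100% = reference inhibitor; higher value means more JC-1 retained so stronger ABCB1 efflux block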
TRPML3 agonist: human mucolipin-3 channel agonism; Q8TDD5; HEK293 TRPML3-YFP, Fluo-8 calcium fluorescence; 100% = the carbachol control signal; activation, % at 3 µM; 0.29% of 220,000 active;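 active = activation above its plate's cutoff, the mean activation of the plate's test wells plus 3 SD, cut at about 12% in these data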;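 note: 0% = DMSO only wells and 100% = carbachol wells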
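Test system: HEK293 cells stably carrying human TRPML3-YFP; Doses: single dose, 3 µM final nominal compound, 0.3% DMSO final; Schedule: dye loading 1 h 37 °C then 30 min ambient, 125 s read; Technique: Fluo-8 calcium fluorescence; Benchmarks: high control carbachol 87 µM, low control DMSO.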
zfTRPN1 agonist: agonists of zebrafish TRPN1 channel; HEK293 zebrafish TRPN1-YFP, Fluo-8 calcium fluorescence; 100% = response to 87 µM carbachol; activation, % at 3 µM; 0.18% of 220,000 active;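 active = activation above its plate's cutoff, the mean activation of test wells on that plate plus 3 SD, cut at about 19% in these data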;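 note: 0% = DMSO alone and 100% = 87 µM carbachol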
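System: zebrafish TRPN1-YFP in HEK293 cells / Dosing: 3 µM single point / Timing: dye loading 1 h at 37 °C, then 30 min room temperature / Signal: Fluo-8 calcium fluorescence, excitation 470-495 nm, emission 515-575 nm / Read-out basis: percent activation from peak over basal fluorescence ratio, control-normalized / Control set: high carbachol 87 µM, low DMSO alone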
Biofilm kill mix: mixtures killing C. albicans biofilm | inhibition, % at 7.6 µM | C. albicans biofilm persisters + clotrimazole, fluorescence viability; primary screen in compound mixtures of four per well | 0.02% of 120,000 active;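 active = inhibition above 30.3% in the primary screen of four-compound pools, then above 30% when the compound was retested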;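 note: compounds exposed to preformed 24 h biofilms for 48 h; 0% = untreated biofilm control and 100% = clotrimazole plus chlorhexidine kill blank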
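System: C. albicans CAF4-2 wild-type biofilms; Medium: RPMI/MOPS medium, pH 7.0; Reagent: Clotrimazole, 50 µg/mL; Times: biofilm formation 24 h, compound exposure 48 h, 37 °C; Detection: 2-h Alamar Blue fluorescence, 535/590 nm excitation/emission; Evaluation: percent inhibition of biofilm viability.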
ROMK mod: modulators of human ROMK potassium channel. 2% of 130,000 active. B-score at 10 µM. Tet-inducible ROMK, thallium flux fluorescence; actives lie on both sides;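 active = signal ratio slope over the read window, or its plate-corrected B-score, at least 3 SD from the plate mean, either direction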;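 note: B-score of the F/F0 ratio slope over 7 to 12 s after thallium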
ABCG2 block: human ABCG2 inhibition, ABCB1 as counter-screen; inhibition, % at 6.6 µM; 0.1% of 190,000 active; AID 1325; IgMXP3 cells, JC-1 efflux, flow cytometry; Q9UNQ0;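 active = inhibition above 80%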;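 note: 0% = DMSO and 100% = nicardipine control wells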
Target sequence (Q9UNQ0 whole entry, looked up): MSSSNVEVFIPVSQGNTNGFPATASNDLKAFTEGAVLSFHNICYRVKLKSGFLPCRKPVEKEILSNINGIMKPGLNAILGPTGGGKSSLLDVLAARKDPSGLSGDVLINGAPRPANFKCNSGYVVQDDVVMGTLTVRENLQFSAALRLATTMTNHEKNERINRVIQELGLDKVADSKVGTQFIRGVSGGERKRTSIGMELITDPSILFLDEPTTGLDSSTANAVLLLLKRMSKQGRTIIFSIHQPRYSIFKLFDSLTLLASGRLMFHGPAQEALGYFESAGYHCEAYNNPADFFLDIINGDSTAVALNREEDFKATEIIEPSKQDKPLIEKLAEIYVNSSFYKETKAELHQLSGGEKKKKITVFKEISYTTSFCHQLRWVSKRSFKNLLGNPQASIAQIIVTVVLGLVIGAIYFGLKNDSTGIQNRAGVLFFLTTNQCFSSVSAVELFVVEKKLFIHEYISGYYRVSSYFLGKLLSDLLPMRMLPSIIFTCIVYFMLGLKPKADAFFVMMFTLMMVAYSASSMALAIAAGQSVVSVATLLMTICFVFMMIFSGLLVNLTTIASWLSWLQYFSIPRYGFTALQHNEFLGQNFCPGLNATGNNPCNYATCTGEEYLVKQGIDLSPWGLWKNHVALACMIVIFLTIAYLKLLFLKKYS
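System: two drug-resistant human cell lines, ABCG2 and ABCB1; controls: nicardipine high and DMSO low controls; times: 10 min exposure at 25 °C with rotation, no wash; detection: flow cytometry of retained JC-1 fluorescence; read-out basis: percent efflux inhibition, scaled nicardipine 100% to DMSO 0%; doses: one concentration, 6.6 µM final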
ABCB1 confirm: confirmation of human ABCB1 transporter inhibitors, ABCG2 counter-screen. shares compounds with ABCG2 block. CCRF-Adr cells, JC-1 efflux, flow cytometry. inhibition, % at 6.6 µM. 7% of 270 active. AID 1451;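 active = inhibition of pump activity above 50%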;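 note: 0% = DMSO and 100% = nicardipine full pump inhibition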
ABCG2 confirm: inhibits human ABCG2 efflux, confirmed at single point; inhibition, % at 6.6 µM; IgMXP3 cells, JC-1 efflux, flow cytometry; 6% of 270 active; shares compounds with ABCG2 block;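 active = inhibition above 50%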;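 note: 0% = DMSO wells and 100% = nicardipine pump inhibitor wells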
IgMXP3 fluor: counter-screen for ABCG2 inhibitors: compound fluorescence in IgMXP3 cells; shares compounds with ABCG2 block; compound autofluorescence 488/530 nm, flow; hits give high values; fluorescence at 6.6 µM; 30% of 270 active;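 active = fluorescence in ABCG2-expressing cells above the plate's control-well mean plus 3 SD, cut at about 15 in these data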;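 note: median cell fluorescence with compound minus that of DMSO-treated control cells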
CCRF autofluor: CCRF-Adr autofluorescence flag for ABCB1 confirmation; shares compounds with ABCG2 block; CCRF-Adr cells, compound autofluorescence 488/530 nm, flow cytometry; hits give high values; fluorescence at 6.6 µM; 30% of 270 active; AID 1483;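 active = fluorescence beyond the plate control mean plus 3 SD, with a fluorescence-to-maximum score over 2, cut at about 25 in these data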
* = called active by the depositor; nt = no result given.

SMILES | ABCB1 block | TRPML3 agonist | zfTRPN1 agonist | Biofilm kill mix | ROMK mod | ABCG2 block | ABCB1 confirm | ABCG2 confirm | IgMXP3 fluor | CCRF autofluor
O=C(O)/C=C/C(=O)Nc1ccc(O)cc1 | nt | 1 | 0 | 24 | nt | nt | nt | nt | nt | nt
CCOC(=O)N1CCN(/C=C(\C#N)c2nc3ccccc3s2)CC1 | 64* | 1 | 4 | nt | -0.63 | 87* | 1 | 17 | -0.99 | 15
O=c1oc2ccccc2n1Cn1c(=O)oc2ccccc21 | 1 | -1 | 0 | nt | 2.1 | 2 | nt | nt | nt | nt
COCCNC(=O)CSc1nc2cc(OC)c(OC)cc2c(=O)n1CCC1=CCCCC1 | 19 | 0 | 0 | nt | nt | 88* | 9 | 46 | 1.3 | -1.4
C/C(=C1/SC(=S)N(CCC(=O)O)C1=O)c1ccc(O)cc1 | 0 | 0 | -1 | nt | nt | 1 | nt | nt | nt | nt
CCOC(=O)c1c(-c2ccc(C)cc2)csc1NC(=O)/C(C#N)=C/c1ccc(O)c(OC)c1 | 117* | 1 | 2 | 9 | nt | 132* | 1 | 21 | 80* | 222*
CCCCNc1c2c3c(cccc3n(C)c1=O)C(=O)c1ccccc1-2 | 66* | 46* | 81* | nt | nt | 142* | 4 | 16 | 71* | 132*
c1ccc(OCc2nc(-c3ccncc3)no2)cc1 | 3 | 0 | 1 | 24 | -0.53 | 111* | 1 | 4 | -1.5 | -2.2
CCOc1ccc(OCc2ccc(C(=O)OCc3ccccn3)o2)cc1 | 3 | 0 | 0 | nt | nt | 87* | 0 | 26 | 0.46 | -2.7
CCOc1ccccc1CNCc1ccc(C(=O)O)cc1 | 0 | 0 | 0 | 9 | 0.19 | -2 | nt | nt | nt | nt
CCc1nnc(NC(=O)c2cc(S(=O)(=O)N3CCOCC3)ccc2N2CCCCC2)s1 | 69* | 1 | -1 | -5 | 0.067 | 77 | 3 | 15 | -1 | -0.79
Oc1ccc(C[C@@H]2CNC(=S)N2CCCCC2CCCCC2)cc1 | 0 | 1 | 1 | 16 | nt | 2 | nt | nt | nt | nt
COc1cccc(C2C(C(=O)Nc3nc4ccccc4s3)=C(C)NC3=C2C(=O)CC(C)(C)C3)c1OC (centres undefined) | 45* | 0 | -3 | nt | 0.97 | 6 | 59* | 12 | 29* | 4.3
Cc1ccc(C2=Nc3ccc(Br)cc3C(c3ccncc3)=NN2)cc1 | 2 | 0 | -1 | 19 | 0.039 | 11 | nt | nt | nt | nt
CCSc1nc2cc(OC)c(OC)cc2c(=O)n1CCc1ccccc1 | 3 | 0 | -1 | nt | nt | 77 | 6 | 35 | 5.8 | 0.56
Cc1cccc(NC(=O)c2cnn(-c3ccc(F)cc3)c2C2CCNCC2)c1C | 0 | 0 | 1 | 19 | -2.1 | 2 | nt | nt | nt | nt
CCCc1c(O)c2ccccc2n(-c2ccccc2)c1=O | 1 | 1 | 1 | nt | nt | 1 | nt | nt | nt | nt
CCOc1nc(SCCOc2ccc(C)cc2)nc(N(C)C)n1 | 3 | 0 | -1 | nt | -0.26 | 103* | 5 | 25 | -1.3 | -0.14
CC[n+]1c(/C=C/N(C)c2ccccc2)oc2ccc(Cl)cc21 | -1 | 0 | 0 | 29 | nt | 6 | nt | nt | nt | nt
CC(=O)c1ccc(Nc2cc(C)nc3ccccc23)cc1 | 0 | 0 | 0 | 19 | -0.024 | 3 | nt | nt | nt | nt
COn1c(-c2ccccc2)nc2c1CCc1c-2no[n+]1[O-] | -1 | 1 | 2 | nt | 0.83 | 74 | -1 | 28 | 0.61 | -3
N#C/C(=C\C1=C(N2CCOCC2)C(=C\c2ccc(Cl)cc2)/CC1)C(=O)Nc1ccccc1F | 8 | 1 | 3 | 8 | -1.9 | 11 | nt | nt | nt | nt
O=C(NCc1ccncc1)C(=O)NC1CC1 | 2 | 2 | 1 | 16 | 0.7 | 3 | nt | nt | nt | nt
COC(=O)c1cc(NC(=O)c2cccc(Cl)c2)c(=O)oc1/C=C/Nc1cc(C)cc(C)c1 | 138* | 2 | 5 | 9 | -5.8* | 135* | 0 | -183 | 503* | 612*
C/C(=N/OCC(=O)NCCCCCCNC(=O)CO/N=C(/C)c1cccs1)c1cccs1 | 1 | 0 | 0 | 6 | -1.7 | 5 | nt | nt | nt | nt
SMILES | ABCB1 block | TRPML3 agonist | zfTRPN1 agonist | Biofilm kill mix | ROMK mod | ABCG2 block | ABCB1 confirm | ABCG2 confirm | IgMXP3 fluor | CCRF autofluor
CN(c1ccc(C(=O)N2CCN(Cc3ccc4c(c3)OCO4)CC2)cc1)S(=O)(=O)c1ccccc1 | 1 | 4 | 8 | nt | -1.4 | 2 | nt | nt | nt | nt
CCc1ccc(OCC(=O)N/N=C(\C)c2ccc(OC(F)F)cc2)cc1 | 4 | 1 | 1 | 14 | 0.32 | 104* | -9 | 17 | 15* | 12
CCOC(=O)c1cccc(NC(=O)c2cnc3ccccc3n2)c1 | 3 | 0 | -1 | nt | nt | 91* | 2 | 68* | -0.59 | -4.4
Cc1ccc(C(=O)N/C(=C\c2ccc(-c3cc(Cl)ccc3Cl)o2)C(=O)NCc2cccnc2)cc1 | 0 | 0 | 1 | nt | 0.21 | 2 | nt | nt | nt | nt
COc1cc(SC)ccc1C(=O)Nc1ccccc1 | -1 | -1 | 1 | nt | -0.18 | 84* | 3 | 36 | 18* | 30*
CNC(=O)c1cc(C(=O)c2c(Cl)cccc2Cl)c[nH]1 | 0 | 1 | 1 | -22 | 0.48 | 3 | nt | nt | nt | nt
COCCn1c(C)cc(C(=O)CSc2cc(C)c3ccccc3n2)c1C | 3 | 1 | 0 | 17 | nt | 92* | 1 | 19 | 0.71 | 2.6
CCOc1ccc(N2C(=O)C3ON(c4ccccc4)C(c4cccs4)C3C2=O)cc1 (centres undefined) | 95* | 1 | 1 | 0 | 0.24 | 29 | 1 | 23 | -1.2 | -0.79
CC(=O)Oc1c(/C=C(\C#N)C(N)=O)[nH]c2ccccc12 | 163* | 1 | 4 | 5 | nt | 200* | -18 | -1 | 132* | 272*
COc1ccc(-c2csc(NC(=O)CCS(=O)(=O)c3ccccc3)n2)c(OC)c1 | nt | 1 | 5 | 21 | nt | nt | nt | nt | nt | nt
COc1cccc(-c2cc(C(=O)Nc3cc(OC)c(OC)c(OC)c3)no2)c1 | 1 | 0 | 0 | nt | nt | 5 | nt | nt | nt | nt
Cn1c(=O)c(NCCO)c2c3c(cccc31)C(=O)c1ccccc1-2 | 7 | 282* | 454* | nt | nt | 84* | 0 | 20 | 13 | 8.3
